Source: ChEMBL document CHEMBL3593186, “Synthesis, β-hematin inhibition studies and antimalarial evaluation of dehydroxy isotebuquine derivatives against Plasmodium berghei” (Bioorg Med Chem, 2015)

Assays:
[1] = test system: Plasmodium berghei; test: Antimalarial activity against chloroquine susceptible Plasmodium berghei ANKA infected in Balb-C mouse assessed as host survival days at 20 mg/kg, ip qd for 4 days (reference value: 6.80 +/- 0.70 days); format: functional
[2] = Inhibition of haemozoin formation using hemin chloride assessed as beta-hematin formation at 5 to 100 uM after 48 hrs; format: physicochemical
How it was run: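 Hemin chloride (4 mM in DMSO) was mixed with compound in DMSO at 100–5 µM, in triplicate. Water or DMSO served as controls. β-Hematin formation was started with 0.2 M acetate buffer, pH 4.4, and run for 48 h at 37 °C. The pellet was washed with DMSO, dissolved in 0.2 N NaOH, diluted 1:2 in 0.1 N NaOH and read at 405 nm, giving % inhibition of haemozoin formation.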

[3] = test system: Mus musculus; test: Toxicity in chloroquine susceptible Plasmodium berghei ANKA infected Balb-C mouse at 20 mg/kg, ip qd for 4 days; format: organism-based; conditions: in vivo, 96 h
[4] = test system: Plasmodium berghei; test: Antimalarial activity against chloroquine susceptible Plasmodium berghei ANKA infected in Balb-C mouse assessed as reduction of parasitemia at 20 mg/kg, ip qd for 4 days by Giemsa staining (reference value: 65.20 +/- 2.58%); format: functional; parameters: scale not given: the % may be the effect or the level left
[5] = test system: Plasmodium berghei; test: Antimalarial activity against chloroquine susceptible Plasmodium berghei ANKA infected in Balb-C mouse assessed as host survival days at 25 mg/kg, ip qd for 4 days (reference value: 6.80 +/- 0.70 days); format: functional
[6] = test system: Plasmodium berghei; test: Antimalarial activity against chloroquine susceptible Plasmodium berghei ANKA infected in Balb-C mouse assessed as reduction of parasitemia at 25 mg/kg, ip qd for 4 days by Giemsa staining (reference value: 65.20 +/- 2.58%); format: functional

Structure (SMILES)	Survival [1]	inhibition (INH) [2]	Activity [3]	Activity [4]	Survival [5]	Parasitemia [6]
Cl.Clc1ccc2c(Nc3ccc(CN4CCCCC4)c(-c4ccccc4)c3)ccnc2c1	28.4 days	97.08%	Non-toxic	1.8%	–	–
Cl.Clc1ccc2c(Nc3ccc(CN4CCCC4)c(-c4ccccc4)c3)ccnc2c1	28.6 days	98.49%	Non-toxic	2.1%	–	–
CCN(CC)CCCC(C)Nc1ccnc2cc(Cl)ccc12 (stereo unspecified) [CHLOROQUINE]	–	98.57%	–	–	29.4 days	0.6%
Cl.Clc1ccc(-c2cc(Nc3ccnc4cc(Cl)ccc34)ccc2CN2CCCCC2)cc1	26 days	97.21%	–	7.3%	–	–
Cl.Clc1ccc2c(Nc3ccc(CN4CCOCC4)c(-c4ccccc4)c3)ccnc2c1	23.2 days	98.04%	–	6.5%	–	–
CCN(CC)Cc1ccc(Nc2ccnc3cc(Cl)ccc23)cc1-c1ccccc1.Cl	25.2 days	98.45%	–	3.2%	–	–
Cl.Clc1ccc(-c2cc(Nc3ccnc4cc(Cl)ccc34)ccc2CN2CCOCC2)cc1	–	2.03%	–	–	–	–
Cl.Clc1ccc(-c2cc(Nc3ccnc4cc(Cl)ccc34)ccc2CN2CCCC2)cc1	27.3 days	97.25%	Non-toxic	2%	–	–
CN1CCN(Cc2ccc(Nc3ccnc4cc(Cl)ccc34)cc2-c2ccc(Cl)cc2)CC1.Cl	–	1.61%	–	–	–	–
